Key:
[1] = biological target: Receptor-interacting serine/threonine-protein kinase 2 (Homo sapiens) (UniProt O43353); assay: Inhibition of RIPK2 relative to control; conditions: concentration not given here
[2] = biological target: Receptor tyrosine-protein kinase erbB-4 (Homo sapiens, UniProt Q15303); assay: Inhibition of ERBB4 relative to control
[3] = Inhibition of anti-IgM-stimulated human B cell proliferation assessed as [3H]thymidine incorporation preincubated for 30 mins measured after 3 days; format: functional, cell-based; conditions: Homo sapiens, B-cell; read-out: IC50
[4] = biological target: Tyrosine-protein kinase Fgr (Homo sapiens) (UniProt P09769); assay: Inhibition of FGR relative to control; conditions: concentration not given here
[5] = Half life in mouse at 2 mg/kg, iv; format: ADME, organism-based; design: dose 2 mg/kg, route intravenous; conditions: in vivo
[6] = biological target: Hepatocyte growth factor receptor (Homo sapiens) (UniProt P08581); assay: Inhibition of MET relative to control; conditions: concentration not given here
[7] = biological target: Tyrosine-protein kinase BTK (Homo sapiens, UniProt Q06187); assay: Inhibition of BTK relative to control
[8] = biological target: Proto-oncogene tyrosine-protein kinase receptor Ret (Homo sapiens) (UniProt P07949); assay: Inhibition of RET relative to control; conditions: concentration not given here
[9] = biological target: Interleukin-1 receptor-associated kinase 4 (Homo sapiens) (UniProt Q9NWZ3); assay: Inhibition of IRAK4 relative to control; conditions: concentration not given here
[10] = Cmax in mouse at 10 mg/kg, po; format: ADME, organism-based; design: dose 10 mg/kg, route oral; conditions: in vivo
[11] = biological target: Mitogen-activated protein kinase 9 (Homo sapiens) (UniProt P45984); assay: Inhibition of JNK2 relative to control; conditions: concentration not given here
Sequence of Mitogen-activated protein kinase 9 (Homo sapiens) (P45984 whole entry, looked up): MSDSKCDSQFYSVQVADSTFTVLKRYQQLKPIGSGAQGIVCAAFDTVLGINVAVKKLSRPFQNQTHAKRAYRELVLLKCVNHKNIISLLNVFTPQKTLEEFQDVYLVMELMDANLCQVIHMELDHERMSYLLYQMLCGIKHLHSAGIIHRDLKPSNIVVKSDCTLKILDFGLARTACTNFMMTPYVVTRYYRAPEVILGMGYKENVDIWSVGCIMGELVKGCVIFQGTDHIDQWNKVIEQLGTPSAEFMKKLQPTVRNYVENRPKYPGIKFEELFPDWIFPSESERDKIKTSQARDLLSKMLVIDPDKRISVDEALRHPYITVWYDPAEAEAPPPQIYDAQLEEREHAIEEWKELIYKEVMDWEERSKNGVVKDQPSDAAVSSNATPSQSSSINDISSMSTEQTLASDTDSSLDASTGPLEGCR

[12] = biological target: Vascular endothelial growth factor receptor 3 (Homo sapiens) (UniProt P35916); assay: Inhibition of FLT4 relative to control; conditions: concentration not given here
Sequence of Vascular endothelial growth factor receptor 3 (Homo sapiens) (P35916 whole entry): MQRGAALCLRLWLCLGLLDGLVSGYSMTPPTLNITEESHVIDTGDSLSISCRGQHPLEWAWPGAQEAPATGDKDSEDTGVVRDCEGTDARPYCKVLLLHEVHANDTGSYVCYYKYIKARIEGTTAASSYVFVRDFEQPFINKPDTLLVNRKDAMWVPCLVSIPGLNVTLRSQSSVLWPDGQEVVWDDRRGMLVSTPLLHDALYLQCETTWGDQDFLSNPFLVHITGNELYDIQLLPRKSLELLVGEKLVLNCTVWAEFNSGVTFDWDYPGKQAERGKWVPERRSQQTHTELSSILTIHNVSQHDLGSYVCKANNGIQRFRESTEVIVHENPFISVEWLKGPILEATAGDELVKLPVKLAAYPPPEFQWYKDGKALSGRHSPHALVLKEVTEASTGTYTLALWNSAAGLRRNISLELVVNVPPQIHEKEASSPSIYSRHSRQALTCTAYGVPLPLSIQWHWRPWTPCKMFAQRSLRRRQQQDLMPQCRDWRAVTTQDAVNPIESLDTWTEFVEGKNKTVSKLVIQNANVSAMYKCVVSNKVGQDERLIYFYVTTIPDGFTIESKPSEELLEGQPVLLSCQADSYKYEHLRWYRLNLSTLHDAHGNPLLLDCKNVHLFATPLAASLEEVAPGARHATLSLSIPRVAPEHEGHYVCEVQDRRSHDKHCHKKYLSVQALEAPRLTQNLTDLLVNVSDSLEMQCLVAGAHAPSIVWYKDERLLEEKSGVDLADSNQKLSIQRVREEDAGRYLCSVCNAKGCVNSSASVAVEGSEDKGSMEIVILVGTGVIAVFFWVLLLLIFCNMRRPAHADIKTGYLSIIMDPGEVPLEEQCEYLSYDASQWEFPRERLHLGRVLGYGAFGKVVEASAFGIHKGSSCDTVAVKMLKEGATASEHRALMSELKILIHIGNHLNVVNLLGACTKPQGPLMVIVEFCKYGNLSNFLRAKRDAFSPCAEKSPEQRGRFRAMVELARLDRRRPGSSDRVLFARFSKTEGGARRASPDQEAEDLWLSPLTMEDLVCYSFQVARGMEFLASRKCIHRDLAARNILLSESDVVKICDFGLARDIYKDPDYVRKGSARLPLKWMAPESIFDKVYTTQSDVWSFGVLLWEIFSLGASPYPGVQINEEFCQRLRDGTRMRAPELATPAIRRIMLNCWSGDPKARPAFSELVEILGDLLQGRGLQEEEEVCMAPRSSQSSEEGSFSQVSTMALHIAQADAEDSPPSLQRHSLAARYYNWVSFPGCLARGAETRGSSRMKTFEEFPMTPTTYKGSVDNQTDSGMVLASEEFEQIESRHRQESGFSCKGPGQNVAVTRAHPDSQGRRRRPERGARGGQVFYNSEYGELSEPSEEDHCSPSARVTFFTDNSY

[13] = biological target: Mitogen-activated protein kinase 14 (Homo sapiens) (UniProt Q16539); assay: Inhibition of MAPK14 relative to control; conditions: concentration not given here
Sequence of Mitogen-activated protein kinase 14 (Homo sapiens) (Q16539 whole entry): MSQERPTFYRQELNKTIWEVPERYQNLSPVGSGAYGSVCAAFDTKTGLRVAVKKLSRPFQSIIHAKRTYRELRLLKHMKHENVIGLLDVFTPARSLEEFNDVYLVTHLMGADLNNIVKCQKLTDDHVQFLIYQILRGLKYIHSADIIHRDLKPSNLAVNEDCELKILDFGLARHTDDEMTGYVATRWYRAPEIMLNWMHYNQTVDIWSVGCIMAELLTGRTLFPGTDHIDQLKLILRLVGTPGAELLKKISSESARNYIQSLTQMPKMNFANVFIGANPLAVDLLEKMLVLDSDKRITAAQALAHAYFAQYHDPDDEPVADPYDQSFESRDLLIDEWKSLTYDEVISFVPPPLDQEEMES

[14] = biological target: Serine/threonine-protein kinase Chk2 (Homo sapiens) (UniProt O96017); assay: Inhibition of CHEK2 relative to control; conditions: concentration not given here
Sequence of Serine/threonine-protein kinase Chk2 (Homo sapiens) (O96017 whole entry): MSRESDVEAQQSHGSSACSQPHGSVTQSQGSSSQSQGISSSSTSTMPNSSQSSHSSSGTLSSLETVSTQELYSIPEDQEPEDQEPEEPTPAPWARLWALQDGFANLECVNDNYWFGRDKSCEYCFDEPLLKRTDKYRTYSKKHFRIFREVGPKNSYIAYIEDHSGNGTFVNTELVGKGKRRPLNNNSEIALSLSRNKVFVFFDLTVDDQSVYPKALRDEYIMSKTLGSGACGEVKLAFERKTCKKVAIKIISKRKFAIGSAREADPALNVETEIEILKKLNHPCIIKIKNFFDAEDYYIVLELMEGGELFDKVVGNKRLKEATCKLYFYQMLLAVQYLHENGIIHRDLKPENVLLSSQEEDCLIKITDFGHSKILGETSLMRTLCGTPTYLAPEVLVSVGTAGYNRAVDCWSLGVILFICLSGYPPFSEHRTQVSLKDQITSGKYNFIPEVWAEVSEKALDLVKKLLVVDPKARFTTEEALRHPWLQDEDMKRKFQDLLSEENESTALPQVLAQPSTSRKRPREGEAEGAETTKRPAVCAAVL

[15] = biological target: Protein kinase C alpha type (Homo sapiens) (UniProt P17252); assay: Inhibition of PRKCA relative to control; conditions: concentration not given here
[16] = biological target: Mitogen-activated protein kinase 10 (Homo sapiens) (UniProt P53779); assay: Inhibition of JNK3 relative to control; conditions: concentration not given here
[17] = biological target: cAMP-dependent protein kinase catalytic subunit alpha (Homo sapiens) (UniProt P17612); assay: Inhibition of PRKACA relative to control; conditions: concentration not given here
[18] = biological target: Serine/threonine-protein kinase mTOR (Homo sapiens) (UniProt P42345); assay: Inhibition of FRAP1 relative to control; conditions: concentration not given here
[19] = biological target: Protein-tyrosine kinase 6 (Homo sapiens) (UniProt Q13882); assay: Inhibition of BRK relative to control; conditions: concentration not given here
[20] = biological target: Phosphatidylinositol 4-phosphate 3-kinase C2 domain-containing subunit beta (Homo sapiens) (UniProt O00750); assay: Inhibition of PI3K-C2 beta relative to control; conditions: concentration not given here
Sequence of Phosphatidylinositol 4-phosphate 3-kinase C2 domain-containing subunit beta (Homo sapiens) (O00750 whole entry, the tested form may be a part): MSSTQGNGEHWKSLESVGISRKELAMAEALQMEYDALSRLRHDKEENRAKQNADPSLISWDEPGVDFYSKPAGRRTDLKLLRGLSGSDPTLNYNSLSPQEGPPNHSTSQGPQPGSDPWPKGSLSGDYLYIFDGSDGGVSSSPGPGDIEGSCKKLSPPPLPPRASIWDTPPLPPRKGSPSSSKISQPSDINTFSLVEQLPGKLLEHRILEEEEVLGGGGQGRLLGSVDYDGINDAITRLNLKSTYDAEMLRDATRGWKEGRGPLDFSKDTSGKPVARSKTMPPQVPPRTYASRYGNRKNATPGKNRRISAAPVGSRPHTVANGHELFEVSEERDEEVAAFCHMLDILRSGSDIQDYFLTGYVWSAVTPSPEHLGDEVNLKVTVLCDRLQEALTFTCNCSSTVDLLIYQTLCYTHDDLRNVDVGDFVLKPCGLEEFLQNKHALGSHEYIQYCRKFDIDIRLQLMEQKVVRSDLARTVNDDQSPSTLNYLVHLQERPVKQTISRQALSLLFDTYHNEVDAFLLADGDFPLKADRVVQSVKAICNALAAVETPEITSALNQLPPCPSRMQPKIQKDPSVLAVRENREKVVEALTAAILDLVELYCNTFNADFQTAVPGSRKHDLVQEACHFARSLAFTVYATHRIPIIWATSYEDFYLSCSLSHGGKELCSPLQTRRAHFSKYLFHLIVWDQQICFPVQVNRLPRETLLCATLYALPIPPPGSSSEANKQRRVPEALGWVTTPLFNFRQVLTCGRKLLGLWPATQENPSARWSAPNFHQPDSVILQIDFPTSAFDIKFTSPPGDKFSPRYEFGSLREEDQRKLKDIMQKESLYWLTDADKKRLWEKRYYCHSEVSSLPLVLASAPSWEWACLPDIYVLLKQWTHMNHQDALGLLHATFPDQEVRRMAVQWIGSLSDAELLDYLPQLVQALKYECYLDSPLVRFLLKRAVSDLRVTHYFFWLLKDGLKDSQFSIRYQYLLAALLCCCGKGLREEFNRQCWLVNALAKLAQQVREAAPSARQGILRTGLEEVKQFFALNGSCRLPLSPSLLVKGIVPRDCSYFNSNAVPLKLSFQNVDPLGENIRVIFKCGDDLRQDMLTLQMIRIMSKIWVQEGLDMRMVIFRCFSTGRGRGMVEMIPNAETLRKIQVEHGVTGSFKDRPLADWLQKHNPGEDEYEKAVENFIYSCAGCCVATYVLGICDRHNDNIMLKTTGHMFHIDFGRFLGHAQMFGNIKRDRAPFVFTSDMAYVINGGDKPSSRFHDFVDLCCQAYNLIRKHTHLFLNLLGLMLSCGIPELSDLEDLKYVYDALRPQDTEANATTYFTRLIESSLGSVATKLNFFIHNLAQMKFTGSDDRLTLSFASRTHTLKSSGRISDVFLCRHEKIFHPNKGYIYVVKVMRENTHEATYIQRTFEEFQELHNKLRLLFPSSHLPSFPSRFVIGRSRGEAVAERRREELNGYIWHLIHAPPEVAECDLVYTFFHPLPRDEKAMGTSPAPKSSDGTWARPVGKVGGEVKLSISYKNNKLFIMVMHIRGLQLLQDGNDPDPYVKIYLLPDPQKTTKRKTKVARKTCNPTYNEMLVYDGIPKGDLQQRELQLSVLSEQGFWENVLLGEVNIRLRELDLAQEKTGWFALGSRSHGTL

Mus musculus = assay: Antiarthritic activity in C57BL/6 mouse assessed as inhibition of T-independent type 2 antigen-induced IgG3 antibody titer production administered qd for 7 days by ELISA; format: functional, organism-based; conditions: C57BL6
Summary of the method: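 Female C57BL/6 mice, 8–10 weeks old, immunized ip with NP(109)-Ficoll (TI-2 antigen). Compound or vehicle given po daily for 7 days, starting 1 day before immunization. Serum was collected 6 days after immunization, and NP-specific IgM and IgG3 titers were measured by ELISA.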

Cc1ccccc1Nc1nc2cc(F)c(N(C)C(=O)/C=C/CN(C)C)cc2n2cncc12
inhibition [1]: 8%
IC50 [2]: 43.7 nM
IC50 [3]: 3.41 nM
inhibition [4]: 15%
half-life [5]: 1.5 h
inhibition [6]: -1%
IC50 [7]: 3.31 nM
inhibition [8]: 6%
inhibition [9]: 10%
Cmax [10]: 220 ng/mL
inhibition [11]: 18%
inhibition [12]: 6%
inhibition [13]: 6%
inhibition [14]: 19%
inhibition [15]: -6%
inhibition [16]: 0%
inhibition [17]: 11%
inhibition [18]: 0%
inhibition [19]: -4%
inhibition [20]: 11%
inhibition (Mus musculus): Dose-dependent effect

— ChEMBL document CHEMBL1914368, “Imidazo[1,5-a]quinoxalines as irreversible BTK inhibitors for the treatment of rheumatoid arthritis” (Bioorg Med Chem Lett, 2011)
